Drawing on ChEMBL document CHEMBL1212902, “Efficient synthesis and biological evaluation of demethyl geranylgeranoic acid derivatives” (Bioorg Med Chem, 2010), this text covers Activity for four compounds.

In assay [1] the target is T1, Retinoic acid receptor beta (Homo sapiens) (UniProt P10826).
T1 sequence (whole entry): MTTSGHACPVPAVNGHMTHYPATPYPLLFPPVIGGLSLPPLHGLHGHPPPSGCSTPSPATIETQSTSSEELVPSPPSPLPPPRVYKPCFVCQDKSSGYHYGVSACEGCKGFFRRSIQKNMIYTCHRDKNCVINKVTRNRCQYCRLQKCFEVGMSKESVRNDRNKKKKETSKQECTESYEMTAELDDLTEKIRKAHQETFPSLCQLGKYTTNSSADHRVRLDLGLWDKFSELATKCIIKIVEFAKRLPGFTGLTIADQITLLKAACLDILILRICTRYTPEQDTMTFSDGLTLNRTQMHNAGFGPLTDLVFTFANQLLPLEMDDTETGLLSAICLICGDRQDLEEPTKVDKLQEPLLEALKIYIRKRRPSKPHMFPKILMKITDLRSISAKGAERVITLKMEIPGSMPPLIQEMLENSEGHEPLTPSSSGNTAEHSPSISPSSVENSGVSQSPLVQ
Nature of the assay: Transcriptional activation of human RARbeta expressed in human MG63 cells coexpressing RARE at 1 uM after 48 hrs by luciferase reporter gene assay. Type of assay: cell-based. Conditions: MG-63. The essentials: (§1)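 MG-63 cells were seeded at 2 × 10^5/well, then transfected using Tfx-50 with an SV40-Luc pGL3 reporter plus pRL-CMV. Cells were treated at 10^-6 M for 2 days. Luciferase was normalised to Renilla and reported as fold versus ethanol control, from at least three repeats with SEM.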
On the technique in general: A reporter such as luciferase makes a cellular process visible.

The target in assay [2] is T2, Cellular retinoic acid-binding protein 2 (Rattus norvegicus) (UniProt P51673).
T2 sequence (whole entry): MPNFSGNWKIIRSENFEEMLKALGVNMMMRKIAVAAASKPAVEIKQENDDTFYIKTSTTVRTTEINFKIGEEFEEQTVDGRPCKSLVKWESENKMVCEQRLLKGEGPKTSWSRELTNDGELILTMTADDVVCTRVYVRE
Put plainly: Transcriptional activation of rat CRABP2 expressed in human MG63 cells coexpressing RXRE at 1 uM after 48 hrs. Format: cell-based. The conditions noted are these: MG-63. The essentials:
as §1

Assay [3] deals with HL-60. Nature of the assay: Induction of apoptosis in human HL60 cells after 24 hrs. Conditions: in the assay text read “after 3 days” for “after 24 hrs”. Format: functional, cell-based. The essentials: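 HL-60 cells were seeded at 10^5 cells/well in RPMI-1640 and treated at 10^-6–10^-4 M. They were propidium iodide-stained and analysed by flow cytometry for cell cycle. Apoptosis is expressed as percent dead cells relative to the total untreated cell count, shown as mean with SEM.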

Assay [4] concerns HL-60. Nature of the assay: Antiproliferative activity against human HL60 cells after 24 hrs. Type of assay: functional, cell-based.
The test system of assay [5] is HL-60. Put plainly: Induction of cell differentiation in human HL60 cells assessed as differentiation in to granulocytes. Format: functional, cell-based.
Assay [6] has as its system HL-60. Nature of the assay: Cell cycle arrest in human HL60 cells assessed as accumulation at G0/G1 phase at 25 uM after 24 hrs by flow cytometry. Type of assay: functional, cell-based. The essentials:
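HL-60 cells grown in RPMI-1640 with 10% charcoal-stripped FCS and kanamycin at 37 °C in 5% CO2. Cells were exposed at 2.5 × 10^-5 M for 24 h, stained with propidium iodide at 4 °C for 20 min and analysed on a 488 nm flow cytometer. The percentage of cells in G0/G1 is given relative to untreated cells.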
In general terms: In flow cytometry, cells or beads pass a laser one at a time.

Assay [7] has as its target T3, Retinoic acid receptor RXR-alpha (Homo sapiens) (UniProt P19793).
T3 sequence (whole entry): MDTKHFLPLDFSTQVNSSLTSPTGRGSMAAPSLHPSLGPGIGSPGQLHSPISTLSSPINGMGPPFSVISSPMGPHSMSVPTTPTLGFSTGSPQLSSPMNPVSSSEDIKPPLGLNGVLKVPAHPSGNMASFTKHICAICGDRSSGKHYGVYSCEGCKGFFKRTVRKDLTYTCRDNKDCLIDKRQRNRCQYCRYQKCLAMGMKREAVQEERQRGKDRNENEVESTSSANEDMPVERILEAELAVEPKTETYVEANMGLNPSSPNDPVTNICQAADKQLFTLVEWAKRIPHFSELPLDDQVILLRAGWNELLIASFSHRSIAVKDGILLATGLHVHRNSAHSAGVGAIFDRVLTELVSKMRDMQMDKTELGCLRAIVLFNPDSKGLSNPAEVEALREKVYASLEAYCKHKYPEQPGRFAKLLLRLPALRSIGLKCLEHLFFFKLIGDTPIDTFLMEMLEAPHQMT
Nature of the assay: Transcriptional activation of Gal4-tagged human RXRalpha expressed in human MG63 cells at 1 uM after 48 hrs. Format: cell-based. Conditions: MG-63. The procedure, abridged:
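Human osteosarcoma MG-63 cells in DMEM with 10% charcoal-stripped FCS were seeded at 2 × 10^5/well the day before transfection. They were cotransfected with human RXR fused to the GAL4 DNA-binding domain, a GAL4-site luciferase reporter and a pRL-CMV control. Cells were then exposed at 10^-6 M for 48 h. Firefly luciferase was normalised to Renilla and expressed as fold over ethanol vehicle, from three experiments with SEM.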

Calls of active or inactive are those of the source. The rule behind the calls is not given here.

Take `CC(C)=CCC/C=C/CC/C(C)=C/CC/C(C)=C/C(=O)O`: the outcome in assay [1] was Active. Moreover, the result in assay [2] was inactive.
For `CC(C)=CCC/C(C)=C/CC/C=C/CC/C(C)=C/C(=O)O` the same measures were “Active” and “inactive”.
In the case of `CC(C)=CCC/C(C)=C/CC/C(C)=C/CC/C=C/C(=O)O`, the result in assay [3], in assay [4], in assay [1], in assay [5], in assay [6] and in assay [7] was Active. In addition, the outcome in assay [2] was inactive.
For `C/C=C/CC/C(C)=C/CC/C(C)=C/CC/C(C)=C/C(=O)O`, the result in assay [1] was Active. In assay [2], the result was inactive.
